Consider three molecules from ChEMBL document CHEMBL1145069, “Stereospecific synthesis of 5-substituted 2-bisarylthiocyclopentane carboxylic acids as specific matrix metalloproteinase inhibitors” (J Med Chem, 2003).

Several values for one entry are separate records, joined by “and”; a condition that tells them apart may be missing. Equal entries are not always repeated. Where only a bound is given, the exact number is not on record here.

Usually Cmax stands for the highest concentration seen after dosing. By half-life is commonly meant how long it takes for the measured level to halve. As a reminder, the IC50 is the concentration needed to halve the response being measured. In general, bioavailability refers to the share of a dose that reaches the circulation, judged against a reference dose that is usually intravenous. High values mean much systemic uptake, low ones little systemic uptake.

Data set [1] in a line: In vivo maximum plasma concentration was determined in mice after 50 mg/kg (po) administration. It counts as ADME, organism-based. Set-up: route oral, dose 50 mg/kg. The settings on record: mouse.
Data set [2] has as its system Mus musculus. The data set can be described thus: Tested for antitumor activity in mice against B16F10 melanoma measured as reduction in number of metastases at 100 mg/kg (ip). It counts as functional. In a few lines:
(§1)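 B16-F10 cells passaged in vitro, then 2×10^5 cells per mouse injected into the tail vein of B6D2F1 mice in PBS with 0.5% foetal calf serum. 7 mice per group. Dosing i.p. or p.o. 1 h before inoculation, then daily for 3 days (four doses). Lungs collected on day 11 and fixed in Bouin's fluid. Metastases per lung (total and ≥1 mm) given as % of control mean.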

Data set [3] in a line: In vivo half life in mice after 50 mg/kg (po) administration. The class given is ADME, organism-based. Set-up: dose 50 mg/kg. The settings on record: mouse.
Data set [4] addresses 72 kDa type IV collagenase (Homo sapiens, UniProt P08253). The data set can be described thus: Inhibitory activity against matrix metalloprotease-2 (MMP2).
Data set [5] has as its target Matrix metalloproteinase-9 (Homo sapiens, UniProt P14780). The data set can be described thus: Inhibitory activity against matrix metalloprotease-9 (MMP9).
Data set [6] in a line: In vivo half life in mice after 5 mg/kg (iv) administration. It counts as ADME, organism-based. Details: dose 5 mg/kg. Conditions: mouse.
A short description of data set [7]: Bioavailability in mouse (dose 50 mg/kg i.p.). The class given is ADME, organism-based. Conditions: in vivo, ip.
A further data set is filed under the species Rattus norvegicus. The data set can be described thus: In vitro metabolic stability and first pass metabolism was evaluated in rat hepatic microsomes. It counts as ADME, Liver.
The nature of data set [8]: In vivo maximum plasma concentration was determined in mice after 50 mg/kg (ip) administration. The class given is ADME, organism-based. Set-up: route intraperitoneal, dose 50 mg/kg. The settings on record: mouse.
A further data set has as its target T1, Interstitial collagenase (Homo sapiens, UniProt P03956).
T1 sequence (P03956 whole entry): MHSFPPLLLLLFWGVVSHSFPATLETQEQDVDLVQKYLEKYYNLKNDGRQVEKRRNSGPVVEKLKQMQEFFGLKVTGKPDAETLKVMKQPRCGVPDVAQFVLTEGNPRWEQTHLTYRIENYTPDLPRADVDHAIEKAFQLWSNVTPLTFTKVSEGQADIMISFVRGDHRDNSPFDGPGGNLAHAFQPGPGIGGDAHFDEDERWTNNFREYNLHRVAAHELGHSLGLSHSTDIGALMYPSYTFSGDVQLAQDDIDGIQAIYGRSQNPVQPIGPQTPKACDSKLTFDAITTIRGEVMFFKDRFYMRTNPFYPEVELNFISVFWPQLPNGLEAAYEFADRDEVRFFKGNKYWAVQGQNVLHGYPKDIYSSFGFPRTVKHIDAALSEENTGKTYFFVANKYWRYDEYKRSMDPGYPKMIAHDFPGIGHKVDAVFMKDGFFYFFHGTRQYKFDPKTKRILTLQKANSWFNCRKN
The data set can be described thus: Inhibitory activity against matrix metalloprotease-1 (MMP1).

The nature of data set [9]: In vivo half life in mice after 50 mg/kg (ip) administration. The class given is ADME, organism-based. The settings on record: mouse. Set-up: dose 50 mg/kg.
Another data set has as its target Stromelysin-1 (Homo sapiens, UniProt P08254). The data set can be described thus: Inhibitory activity against matrix metalloprotease-3 (MMP3).
Data set [10] deals with Mus musculus. The data set can be described thus: Tested for antitumor activity in mice against B16F10 melanoma measured as reduction in number of metastases at 200 mg/kg (ip). The class given is functional. An outline of the steps:
as §1

The next data set concerns the target Collagenase 3 (Homo sapiens, UniProt P45452). The data set can be described thus: Inhibitory activity against matrix metalloprotease-13 (MMP13).
For data set [11], the species on record is Homo sapiens. The data set can be described thus: In vitro absorption was measured in Caco-2 cell. The class given is ADME.
Data set [12] has as its system Mus musculus. The data set is described as follows: Tested for antitumor activity in mice against B16F10 melanoma measured as reduction in number of metastases at 100 mg/kg (po). The class given is functional. In a few lines: as §1
The species entered for data set [13] is Homo sapiens. The data set is described as follows: In vitro metabolic stability and first pass metabolism was evaluated in human hepatic microsomes. It counts as ADME, Liver.
Data set [14] can be described thus: In vivo maximum plasma concentration was determined in mice after 5 mg/kg (iv) administration. It counts as ADME, organism-based. Details: route intravenous, dose 5 mg/kg. Conditions: mouse.
In data set [15] the test system is Mus musculus. The data set is described as follows: Tested for antitumor activity in mice against B16F10 melanoma measured as reduction in number of metastases at 200 mg/kg (po). The class given is functional. In a few lines:
as §1

Data set [16] in a line: Bioavailability in mouse (dose 50 mg/kg p.o.). The class given is ADME, organism-based. The settings on record: in vivo, po.
The subject of data set [17] is Mus musculus. The data set is described as follows: Tested for antitumor activity in mice against B16F10 melanoma measured as reduction in number of metastases at 50 mg/kg (ip). The class given is functional. In a few lines: as §1
In data set [18] the test system is Mus musculus. The data set is described as follows: Tested for antitumor activity in mice against B16F10 melanoma measured as reduction in number of metastases at 25 mg/kg (ip). It counts as functional. In a few lines: as §1
The nature of data set [19]: Bioavailability determined. The class given is ADME, organism-based. The settings on record: eutheria, in vivo.

Matrix metalloproteinase-9, sequence (P14780 whole entry): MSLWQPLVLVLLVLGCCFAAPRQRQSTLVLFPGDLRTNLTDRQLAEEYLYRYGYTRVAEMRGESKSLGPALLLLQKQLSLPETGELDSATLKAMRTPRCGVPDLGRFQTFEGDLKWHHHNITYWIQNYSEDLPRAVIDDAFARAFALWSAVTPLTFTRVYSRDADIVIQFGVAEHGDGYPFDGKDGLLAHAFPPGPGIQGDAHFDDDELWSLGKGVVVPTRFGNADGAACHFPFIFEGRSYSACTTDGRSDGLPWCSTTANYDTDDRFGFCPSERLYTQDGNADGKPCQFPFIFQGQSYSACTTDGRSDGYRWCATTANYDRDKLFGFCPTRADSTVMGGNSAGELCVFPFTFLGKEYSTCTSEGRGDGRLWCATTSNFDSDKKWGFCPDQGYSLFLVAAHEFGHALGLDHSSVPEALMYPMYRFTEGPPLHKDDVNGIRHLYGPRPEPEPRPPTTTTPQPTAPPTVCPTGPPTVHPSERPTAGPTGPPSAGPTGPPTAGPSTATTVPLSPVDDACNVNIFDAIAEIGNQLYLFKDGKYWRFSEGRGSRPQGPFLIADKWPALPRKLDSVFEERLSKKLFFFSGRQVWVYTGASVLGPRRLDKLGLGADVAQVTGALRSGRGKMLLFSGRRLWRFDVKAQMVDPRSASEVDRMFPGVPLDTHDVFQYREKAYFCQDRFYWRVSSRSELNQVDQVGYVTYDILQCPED
Stromelysin-1, sequence (P08254 whole entry): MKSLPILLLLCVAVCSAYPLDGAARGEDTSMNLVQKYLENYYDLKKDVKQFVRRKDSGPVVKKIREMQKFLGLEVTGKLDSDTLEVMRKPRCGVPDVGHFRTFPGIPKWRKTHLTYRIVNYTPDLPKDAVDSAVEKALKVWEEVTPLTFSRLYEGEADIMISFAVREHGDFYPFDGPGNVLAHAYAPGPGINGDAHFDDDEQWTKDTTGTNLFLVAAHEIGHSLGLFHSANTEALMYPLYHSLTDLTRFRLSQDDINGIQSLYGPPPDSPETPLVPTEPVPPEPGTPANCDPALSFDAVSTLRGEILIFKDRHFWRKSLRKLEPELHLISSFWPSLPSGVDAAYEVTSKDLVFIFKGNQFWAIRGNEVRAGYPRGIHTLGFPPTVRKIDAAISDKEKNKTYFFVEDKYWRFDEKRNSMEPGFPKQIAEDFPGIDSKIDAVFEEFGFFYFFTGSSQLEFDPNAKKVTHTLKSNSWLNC
72 kDa type IV collagenase, sequence (P08253 whole entry): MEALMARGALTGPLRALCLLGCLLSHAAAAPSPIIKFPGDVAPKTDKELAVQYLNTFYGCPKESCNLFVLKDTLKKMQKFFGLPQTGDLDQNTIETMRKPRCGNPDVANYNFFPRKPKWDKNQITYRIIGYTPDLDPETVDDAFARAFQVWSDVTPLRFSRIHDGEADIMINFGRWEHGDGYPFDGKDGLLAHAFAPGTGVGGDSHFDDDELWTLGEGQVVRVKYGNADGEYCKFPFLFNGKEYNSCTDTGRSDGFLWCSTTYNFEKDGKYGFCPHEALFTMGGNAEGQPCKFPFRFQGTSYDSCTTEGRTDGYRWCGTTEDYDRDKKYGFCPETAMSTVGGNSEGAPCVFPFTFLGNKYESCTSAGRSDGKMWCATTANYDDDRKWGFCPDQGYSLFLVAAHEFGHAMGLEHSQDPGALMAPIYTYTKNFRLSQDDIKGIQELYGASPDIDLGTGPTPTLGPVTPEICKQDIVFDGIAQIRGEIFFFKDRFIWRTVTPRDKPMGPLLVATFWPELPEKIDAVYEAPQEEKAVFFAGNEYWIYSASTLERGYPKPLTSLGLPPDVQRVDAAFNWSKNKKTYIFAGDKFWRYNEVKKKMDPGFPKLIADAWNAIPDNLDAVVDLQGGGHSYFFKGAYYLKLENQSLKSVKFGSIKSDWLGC

Regarding `O=C(O)[C@H]1[C@H](CN2C(=O)c3ccccc3C2=O)CC[C@@H]1SCCc1ccc(-c2ccc(F)cc2)cc1`, the results for the highest concentration (Cmax) in data set [1], in data set [8] and in data set [14] were 107 µg/mL, 130 µg/mL and 40 µg/mL, respectively. Also, the No. of metastases is reported as 32.5 with Mus musculus [2], 24.5 in the data set with Mus musculus [10], 72 in the data set on Mus musculus [12] and 68 in the data set on Mus musculus [15]. The half-life in data set [3] is 4 h; in data set [6], 3.5 h; in data set [9], 4 h. The IC50 in [4] was 62 nM; in [5], 26 nM; against Interstitial collagenase it was 6000 nM; against Stromelysin-1, 60 nM; on Collagenase 3, 248 nM. Further, the bioavailability stood at 100% in data set [7] and 93% in [16]. Further, the values for the MF in the data set listed under Rattus norvegicus and in the data set filed under Homo sapiens [13] were 55% and 62%, respectively. This molecule also yielded an Absorption in the data set listed under Homo sapiens [11] of 90%.
Turning to `O=C(O)[C@H]1[C@H](Cn2nnc3ccccc3c2=O)CC[C@@H]1Sc1ccc(-c2ccc(Cl)cc2)cc1`, the peak concentration (Cmax) in data set [1] was found to be 93 µg/mL; in data set [8] it was 203 µg/mL; in data set [14], 40 µg/mL. Besides, the No. of metastases in the data set on Mus musculus [2] stood at 30; in the data set with Mus musculus [17], 39; in the data set on Mus musculus [18] it was 45; in the data set on Mus musculus [12], 70; in the data set on Mus musculus [15] it was 74.5. Besides, the half-life in data set [3] was 3 h; in data set [6], 3.4 h; in data set [9] it was 4 h. The bioavailability was 100% in [7] and 69% in data set [16]. Moreover, the MF worked out at 74% in the data set filed under Rattus norvegicus and 100% in the data set filed under Homo sapiens [13]. Also, the IC50 on Interstitial collagenase was > 100000 nM and 12000 nM. In the data set filed under Homo sapiens [11], this molecule came in with an Absorption of 95%.
For the molecule `O=C(NO)C(CCn1nnc2ccccc2c1=O)CSc1ccc(-c2ccc(Cl)cc2)cc1` (stereo not drawn), the half-inhibitory concentration (IC50) in data set [4] is 0.06 nM; in data set [5], 0.5 nM; at Interstitial collagenase it was greater than 10000 nM; at Stromelysin-1, 10 nM; against Collagenase 3, 1.2 nM. Besides, the bioavailability in data set [19] was less than 30%.
